Measurements published in ChEMBL document CHEMBL3853270, “Influence of Birch Bark Triterpenes on Keratinocytes and Fibroblasts from Diabetic and Nondiabetic Donors” (2016).
Calls of active or inactive are those of the source. The calls are words filed in the database; no cut-off is given here.

What was measured:
Assay type in all cases: functional
Fibroblast [1] = assay: Effect on transcription factor related gene expression in non-diabetic adult human primary fibroblasts assessed as JUN mRNA levels at 9.81 uM after 6 hrs by qPCR analysis
Fibroblast [2] = assay: Effect on growth factor related gene expression in non-diabetic adult human primary fibroblasts assessed as VEGFA mRNA levels at 9.81 uM after 6 hrs by qPCR analysis
Outline: (§1)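 Primary human dermal fibroblasts (young or adult nondiabetic, adult diabetic donor) were treated for 6 h against a 0.1% DMSO solvent control. RNA from 320 000 cells per sample was measured by Fluidigm Biomark high-throughput qPCR. Values are fold change relative to solvent control, from four independent experiments, with SD. One-way ANOVA with Bonferroni post-test was applied.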

Fibroblast [3] = assay: Effect on actin cytoskeleton in human non-diabetic primary fibroblasts assessed as formation of thin elongated cellular body at 10 nM after 2 hrs by rhodamine phalloidin-staining based fluorescence microscopic analysis
Outline: (§2)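 Subconfluent cells on glass coverslips, collagen type I coated for fibroblasts; keratinocytes starved 2 days before stimulation. Exposure 2 h, then rhodamine-phalloidin staining (1:25 in PBS) and fluorescence microscopy. Controls were DMSO as solvent and PDGF (fibroblasts) or CNF1 (keratinocytes). Where used, p38-MAPK inhibitor LN 950 (100 nM) was added 30 min beforehand.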

Fibroblast [4] = assay: Effect on growth factor related gene expression in non-diabetic young human primary fibroblasts assessed as VEGFA mRNA levels at 1.96 uM after 6 hrs by qPCR analysis; outline: as §1
Fibroblast [5] = assay: Effect on antiinflammatory related gene expression in non-diabetic young human primary fibroblasts assessed as SOCS3 mRNA levels at 1.96 uM after 6 hrs by qPCR analysis
Outline: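 Primary dermal fibroblasts from one nondiabetic young, one nondiabetic adult and one diabetic adult donor; 320 000 cells per sample, 6 h at 1.96 or 9.81 μM. RNA measured on a high-throughput qPCR chip. Fold change versus 0.1% DMSO control, four independent experiments, SD, one-way ANOVA with Bonferroni post-test.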

Keratinocyte [6] = assay: Effect on antioxidant related gene expression in non-diabetic adult human primary keratinocytes assessed as SOD2 mRNA levels at 9.81 uM after 6 hrs by qPCR analysis
[7] = Effect on wound healing activity in diabetic adult human primary keratinocytes assessed as upregulation of MIP1alpha protein levels at 1.96 uM after 24 hrs by bead-based suspension array analysis; details: Keratinocyte
Keratinocyte [8] = assay: Effect on growth factor related gene expression in non-diabetic adult human primary keratinocytes assessed as VEGFA mRNA levels at 1.96 uM after 6 hrs by qPCR analysis
Outline: (§3)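 Primary human keratinocytes (nondiabetic young or adult, diabetic adult donors) were exposed to compound for 6 h, with 0.1% DMSO as solvent control. Total RNA came from 400 000 cells per sample and was assayed on a Fluidigm Biomark high-throughput qPCR chip. Results are fold change vs solvent control, from 2−4 independent experiments on two donors per group, with SD. Groups were compared by one-way ANOVA with Bonferroni post-test.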

Fibroblast [9] = assay: Effect on adhesion molecules related gene expression in diabetic adult human primary fibroblasts assessed as VCAM1 mRNA levels at 1.96 uM after 6 hrs by qPCR analysis
Outline: (§4)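 Dermal fibroblasts from nondiabetic adult and diabetic adult donors, exposed for 6 h at 1.96 or 9.81 μM. ICAM-1 and VCAM-1 mRNA measured by standard qRT-PCR, n = 3. Fold change versus 0.1% DMSO control, SD, one-way ANOVA with Bonferroni post-test.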

Fibroblast [10] = assay: Effect on growth factors related gene expression in non-diabetic adult human primary fibroblasts assessed as FGF2 mRNA levels at 1.96 uM after 6 hrs by qPCR analysis; outline: as §1
Fibroblast [11] = assay: Effect on pro-inflammatory related gene expression in non-diabetic young human primary fibroblasts assessed as PTGS2 mRNA levels at 9.81 uM after 6 hrs by qPCR analysis
Fibroblast [12] = assay: Effect on antioxidant related gene expression in diabetic adult human primary fibroblasts assessed as SOD2 mRNA levels at 1.96 uM after 6 hrs by qPCR analysis
Fibroblast [13] = assay: Effect on adhesion molecules related gene expression in diabetic adult human primary fibroblasts assessed as VCAM1 mRNA levels at 9.81 uM after 6 hrs by qPCR analysis; outline: as §4
Keratinocyte [14] = assay: Effect on growth factor related gene expression in diabetic adult human primary keratinocytes assessed as PDGFB mRNA levels at 1.96 uM after 6 hrs by qPCR analysis; outline: as §3
Keratinocyte [15] = assay: Effect on MMP1 mRNA expression levels in non-diabetic adult human primary keratinocytes at 1.96 uM after 6 hrs by qPCR analysis
Outline: (§5)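 Primary keratinocytes from nondiabetic young and adult and diabetic adult donors; 400 000 cells per sample, 6 h exposure at 1.96 or 9.81 μM. RNA extracted and read on a high-throughput qPCR chip. Results are fold change versus 0.1% DMSO solvent control from 5−7 independent experiments over two donors per group, SD, one-way ANOVA with Bonferroni post-test.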

Fibroblast [16] = assay: Effect on chemokines related gene expression in diabetic adult human primary fibroblasts assessed as IL8 mRNA levels at 9.81 uM after 6 hrs by qPCR analysis
Keratinocyte [17] = assay: Effect on pro-inflammatory related gene expression in non-diabetic young human primary keratinocytes assessed as PTGS2 mRNA levels at 9.81 uM after 6 hrs by qPCR analysis
Keratinocyte [18] = assay: Effect on antiinflammatory related gene expression in non-diabetic adult human primary keratinocytes assessed as NFKBIA mRNA levels at 1.96 uM after 6 hrs by qPCR analysis; outline: as §5
Keratinocyte [19] = assay: Effect on ECM related gene expression in non-diabetic adult human primary keratinocytes assessed as FBN1 mRNA levels at 1.96 uM after 6 hrs by qPCR analysis; outline: as §5
Keratinocyte [20] = assay: Effect on pro-inflammatory related gene expression in non-diabetic young human primary keratinocytes assessed as IL1R1 mRNA levels at 1.96 uM after 6 hrs by qPCR analysis
Keratinocyte [21] = assay: Effect on antioxidant related gene expression in non-diabetic adult human primary keratinocytes assessed as SOD2 mRNA levels at 1.96 uM after 6 hrs by qPCR analysis
Fibroblast [22] = assay: Effect on pro-inflammatory related gene expression in non-diabetic adult human primary fibroblasts assessed as PTGS2 mRNA levels at 1.96 uM after 6 hrs by qPCR analysis
Fibroblast [23] = assay: Effect on growth factor related gene expression in diabetic adult human primary fibroblasts assessed as GDF15 mRNA levels at 9.81 uM after 6 hrs by qPCR analysis; outline: as §1
Fibroblast [24] = assay: Effect on actin cytoskeleton in human non-diabetic primary fibroblasts assessed as formation of thin elongated cellular body at 10 nM after 2 hrs in presence of p-38 MAPK inhibitor LN 950 by rhodamine phalloidin-staining based fluorescence microscopic analysis; outline: as §2
Keratinocyte [25] = assay: Effect on AQP3 mRNA expression levels in non-diabetic adult human primary keratinocytes at 1.96 uM after 6 hrs by qPCR analysis; outline: as §5
Keratinocyte [26] = assay: Effect on antioxidant related gene expression in diabetic adult human primary keratinocytes assessed as SOD2 mRNA levels at 9.81 uM after 6 hrs by qPCR analysis
Fibroblast [27] = assay: Effect on chemokines related gene expression in diabetic adult human primary fibroblasts assessed as WDR26 mRNA levels at 9.81 uM after 6 hrs by qPCR analysis

Compound: C=C(C)[C@@H]1CC[C@]2(CO)CC[C@]3(C)[C@H](CC[C@@H]4[C@@]5(C)CC[C@H](O)C(C)(C)[C@@H]5CC[C@]43C)[C@@H]12 [BETULIN]
- fold change (FC) (Fibroblast [1]): 3.1
- fold change (FC) (Fibroblast [2]): 2
- Activity (Fibroblast [3]): Active
- fold change (FC) (Fibroblast [4]): 1.7
- fold change (FC) (Fibroblast [5]): 3
- fold change (FC) (Keratinocyte [6]): 1.6
- Activity [7]: Active
- fold change (FC) (Keratinocyte [8]): 1.3
- fold change (FC) (Fibroblast [9]): 3.3
- fold change (FC) (Fibroblast [10]): 2.9
- fold change (FC) (Fibroblast [11]): 14.7
- fold change (FC) (Fibroblast [12]): 2.2
- fold change (FC) (Fibroblast [13]): 1.3
- fold change (FC) (Keratinocyte [14]): 1
- fold change (FC) (Keratinocyte [15]): 1
- fold change (FC) (Fibroblast [16]): 3.7
- fold change (FC) (Keratinocyte [17]): 1.5
- fold change (FC) (Keratinocyte [18]): 1.4
- fold change (FC) (Keratinocyte [19]): 0.9
- fold change (FC) (Keratinocyte [20]): 0.9
- fold change (FC) (Keratinocyte [21]): 1.3
- fold change (FC) (Fibroblast [22]): 146
- fold change (FC) (Fibroblast [23]): 1.8
- Activity (Fibroblast [24]): Active
- fold change (FC) (Keratinocyte [25]): 0.8
- fold change (FC) (Keratinocyte [26]): 1.6
- fold change (FC) (Fibroblast [27]): 1.2
